Columns and labels:
Mus musculus [1] = experiment: Antidiabetic activity in C57BL/6N mouse assessed as reduction in blood glucose AUC (0 to 120 mins) at 15 mg/kg administered as single dose after 16 hrs of starvation followed by glucose challenge at 4 hrs post dose by OGTT relative to control; format: functional; set-up: scale not given: the % may be the effect or the level left
Method in brief: (§1)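 C57BL/6N mice were fasted 16 h and given a single dose: vehicle (0.5% sodium carboxymethylcellulose, 10 mL/kg), test compounds at 5 or 15 mg/kg, or metformin at 300 mg/kg. A glucose challenge (3 g/kg, oral) followed 4 h later. Blood glucose was read at 0, 15, 30, 60, 90 and 120 min for AUC0–2h. n = 8; mean ± SE versus vehicle.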

[2] = molecular target: T1, Glucose-dependent insulinotropic receptor (Homo sapiens) (UniProt Q8TDV5); experiment: Agonist activity at human GPR119 expressed in CHOK1 cells assessed as cAMP accumulation after 1 hr by ultra LANCE assay relative to GSK1292263; format: functional, cell-based
T1 sequence (whole entry): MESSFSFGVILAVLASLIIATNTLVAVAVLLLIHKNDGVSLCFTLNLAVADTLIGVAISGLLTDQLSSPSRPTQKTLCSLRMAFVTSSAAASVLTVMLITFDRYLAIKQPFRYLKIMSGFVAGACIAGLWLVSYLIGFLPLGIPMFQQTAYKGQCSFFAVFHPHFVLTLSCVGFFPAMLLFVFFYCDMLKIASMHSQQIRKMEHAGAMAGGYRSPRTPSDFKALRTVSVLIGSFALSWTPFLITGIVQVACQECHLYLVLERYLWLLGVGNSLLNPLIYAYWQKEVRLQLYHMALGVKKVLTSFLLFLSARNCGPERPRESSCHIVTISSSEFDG
Method in brief: (§2)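 hGPR119-transfected cells were centrifuged and resuspended in cAMP assay buffer (HBSS, 0.1% BSA, 0.5 mM IBMX). They were treated with compounds over a concentration range for 1 h. Eu-cAMP tracer and ULight anti-cAMP lysis solutions were then added, with 1 h at room temperature. LANCE Ultra TR-FRET read, triplicates per concentration. EC50 is the concentration giving 50% cAMP stimulation; %max is relative to GSK-1292263 maximal effect.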

Mus musculus [3] = experiment: Antidiabetic activity in C57BL/6N mouse assessed as reduction in blood glucose AUC (0 to 120 mins) administered as single dose after 16 hrs of starvation followed by glucose challenge at 4 hrs post dose by OGTT; format: functional, organism-based; method in brief: as §1
Mus musculus [4] = experiment: Antidiabetic activity in C57BL/6N mouse assessed as reduction in blood glucose AUC (0 to 120 mins) at 5 mg/kg administered as single dose after 16 hrs of starvation followed by glucose challenge at 4 hrs post dose by OGTT relative to control; format: functional; set-up: scale not given: the % may be the effect or the level left; method in brief: as §1
[5] = molecular target: T2, Glucose-dependent insulinotropic receptor (Homo sapiens, UniProt Q8TDV5); experiment: Agonist activity at human GPR119 expressed in CHOK1 cells assessed as cAMP accumulation after 1 hr by ultra LANCE assay; format: functional, cell-based; method in brief: as §2
T2 sequence (Q8TDV5 whole entry): T1 sequence (whole entry)

Mus musculus [6] = experiment: Antidiabetic activity in C57BL/6N mouse assessed as reduction in blood glucose AUC (0 to 120 mins) at 300 mg/kg administered as single dose after 16 hrs of starvation followed by glucose challenge at 4 hrs post dose by OGTT relative to control; format: functional; set-up: scale not given: the % may be the effect or the level left; method in brief: as §1

| SMILES | %max [2] [%] | EC50 [5] [nM] | Activity (Mus musculus [1]) [%] | Activity (Mus musculus [3]) | Activity (Mus musculus [4]) [%] | Activity (Mus musculus [6]) [%] |
| --- | --- | --- | --- | --- | --- | --- |
| CC(C)(C)OC(=O)N1[C@@H]2CC[C@H]1C[C@@H](Nc1ncnc3c(Nc4ccc(S(C)(=O)=O)cc4F)ncnc13)C2 | 87.5 | 2.2 | 13.5 | Dose-dependent effect | 6.4 | – |
| CC(C)(C)OC(=O)N1[C@@H]2CC[C@H]1C[C@@H](Nc1ncnc3c(Nc4ccc(S(C)(=O)=O)cc4)ncnc13)C2 | 72.9 | 44 | – | – | – | – |
| CC(C)(C)OC(=O)N1[C@@H]2CC[C@H]1C[C@H](Nc1ncnc3c(Nc4ccc(S(C)(=O)=O)cc4F)ncnc13)C2 | 65.3 | 452 | – | – | – | – |
| CC(C)(C)OC(=O)N1[C@@H]2CC[C@H]1C[C@H](Nc1ncnc3c(Nc4ccc(S(C)(=O)=O)cc4)ncnc13)C2 | 47.5 | 1400 | – | – | – | – |
| CN(C)C(=N)NC(=N)N [METFORMIN] | – | – | – | – | – | 18.2 |
| CC(C)(C)OC(=O)N1[C@@H]2CC[C@H]1C[C@H](Nc1ncnc3c(Nc4ccc(C#N)cc4F)ncnc13)C2 | 58.1 | 1700 | – | – | – | – |
| CC(C)(C)OC(=O)N1CCC(Nc2ncnc3c(Nc4ccc(S(C)(=O)=O)cc4)ncnc23)CC1 | 61.3 | 345 | – | – | – | – |
| CC(C)(C)OC(=O)N1[C@@H]2CC[C@H]1C[C@@H](Nc1ncnc3c(Nc4ccc(C#N)cc4F)ncnc13)C2 | 83.8 | 8.1 | 8.9 | Dose-dependent effect | 3.5 | – |

More lines, main results first:

| %max [2] [%] | EC50 [5] [nM] | SMILES | Activity (Mus musculus [1]) [%] | Activity (Mus musculus [3]) | Activity (Mus musculus [4]) [%] | Activity (Mus musculus [6]) [%] |
| --- | --- | --- | --- | --- | --- | --- |
| 73.3 | 49 | CC(C)(C)OC(=O)N1C[C@@H]2CC[C@H]1C[C@@H]2Nc1ncnc2c(Nc3ccc(C#N)cc3F)ncnc12 (relative stereo) | – | – | – | – |
| 36.4 | > 10000 | CC(C)(C)OC(=O)N1[C@@H]2CC[C@H]1C[C@H](Oc1ncnc3c(Nc4ccc(C#N)cc4F)ncnc13)C2 | – | – | – | – |
| 67.2 | 147 | CC(C)(C)OC(=O)N1CCC(Nc2ncnc3c(Nc4ccc(C#N)cc4F)ncnc23)CC1 | – | – | – | – |
| 71.8 | 179 | CC(C)(C)OC(=O)N1C[C@@H]2CC[C@H]1C[C@@H]2Nc1ncnc2c(Nc3ccc(S(C)(=O)=O)cc3)ncnc12 (relative stereo) | – | – | – | – |
| 78.9 | 36 | CC(C)(C)OC(=O)N1[C@@H]2CC[C@H]1C[C@@H](Oc1ncnc3c(Nc4ccc(C#N)cc4F)ncnc13)C2 | – | – | – | – |
| 53.4 | 1000 | CC(C)(C)OC(=O)N1CCC(Oc2ncnc3c(Nc4ccc(C#N)cc4F)ncnc23)CC1 | – | – | – | – |
| 31.7 | > 10000 | CC(C)(C)OC(=O)N1C[C@@H]2CC[C@H]1C[C@H]2Nc1ncnc2c(Nc3ccc(C#N)cc3F)ncnc12 (relative stereo) | – | – | – | – |

Reference: ChEMBL document CHEMBL4229527, “Design and synthesis of novel pyrimido[5,4-d]pyrimidine derivatives as GPR119 agonist for treatment of type 2 diabetes” (Bioorg Med Chem, 2018)
